# SIAE inh: human SIAE inhibitors, primary screen, biochemical, fluorescence polarization, FP-Rh probe, 1536-well HTS. inhibition, % at 9.66 µM. Sialate O-acetylesterase (Homo sapiens), Q9HAT2. actives 0.69% (n = 370,000). SIAE FP-Rh probe binding;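 active = inhibition above a cutoff: mean of compounds within the control limits plus 3 SD of those, cut at about 17% in these data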;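 note: 0% = plate median of compound wells and 100% = probe without SIAE protein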
# Target sequence (Q9HAT2 whole entry, looked up): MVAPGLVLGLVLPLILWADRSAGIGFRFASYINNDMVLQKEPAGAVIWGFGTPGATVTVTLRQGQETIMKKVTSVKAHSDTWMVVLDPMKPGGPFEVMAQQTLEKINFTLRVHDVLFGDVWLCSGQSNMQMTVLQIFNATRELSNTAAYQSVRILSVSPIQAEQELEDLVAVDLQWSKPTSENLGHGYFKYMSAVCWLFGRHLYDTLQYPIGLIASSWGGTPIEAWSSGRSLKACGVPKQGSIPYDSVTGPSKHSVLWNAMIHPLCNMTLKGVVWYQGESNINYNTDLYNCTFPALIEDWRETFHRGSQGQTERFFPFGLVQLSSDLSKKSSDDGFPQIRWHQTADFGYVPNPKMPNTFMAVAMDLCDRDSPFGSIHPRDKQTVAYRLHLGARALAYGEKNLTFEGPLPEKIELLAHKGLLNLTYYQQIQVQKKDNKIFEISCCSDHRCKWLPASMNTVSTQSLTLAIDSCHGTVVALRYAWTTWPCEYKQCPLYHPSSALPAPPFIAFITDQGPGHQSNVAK
# HTRA1 inhibitor: HTRA1 serine protease inhibitors, primary screen, biochemical, fluorescence polarization, HTS; Q92743; recombinant HTRA1, FP-rhodamine activity-based probe; inhibition, % at 5.96 µM; actives 0.5% (n = 340,000); in the data active = inhibition above about 36%;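 note: 0% = enzyme with DMSO and 100% = wells lacking enzyme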
# TCR CD3 inh: inhibitors of human TCR-CD3 interaction, primary screen, biochemical, fluorescence, TAMRA-labeled TCR probe; actives 0.37% (n = 360,000); inhibition, % at 9.4 µM; AID 651800, 2012; T-cell receptor (TCR); in the data active = inhibition above about 19%;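 note: recombinant mutant TCR 2C K166C tagged with TAMRA read by polarization; 0% = receptor in buffer alone and 100% = receptor with positive control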
# PAD4 FP inh: human PAD4 inhibitors, primary screen, biochemical, fluorescence polarization, 1536-well format; recombinant PAD4, RCA probe fluorescence polarization; inhibition, % at 6.36 µM; actives 0.41% (n = 330,000); Protein-arginine deiminase type-4 (Homo sapiens), Q9UM07;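 active = percent inhibition above a cutoff equal to the mean of all tested compounds plus 3 SD, cut at about 15% in these data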;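 note: 0% = PAD4 with RCA probe and DMSO and 100% = probe without PAD4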
# ABHD4 inh: ABHD4 inhibitors, primary screen, biochemical, fluorescence polarization, mouse | inhibition, % at 8.92 µM | purified mABHD4, FP-Rh probe fluorescence polarization | AID 720543, 2013 | actives 0.54% (n = 370,000) | (Lyso)-N-acylphosphatidylethanolamine lipase (Mus musculus), Q8VD66;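 active = inhibition exceeding the mean over every tested compound plus 3 SD, cut at about 30% in these data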;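 note: 0% = plate median of compound wells and 100% = S159A mutant with DMSO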
#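 Assay system: Wild-type mouse ABHD4 protein | Medium: HEPES pH 7.0 buffer, 150 mM NaCl, 0.01% Pluronic F-127 | Incubation: Enzyme–compound pre-incubation 45 min, then probe 60 min, both 25 °C | Technique: Fluorescence polarization with parallel and perpendicular emission, 525/598 nm | Evaluation: % inhibition of FP-Rh probe binding versus controls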
# PRMT1 FP inh: PRMT1 methyltransferase inhibitors, primary screen, biochemical, fluorescence polarization. AID 652257, 2013. recombinant PRMT1, activity-based probe fluorescence polarization. Protein arginine N-methyltransferase 1 (Homo sapiens), Q99873. inhibition, % at 2.79 µM. actives 1.3% (n = 370,000);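 active = inhibition above about 21% made by adding two undisclosed values, limit read from the data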
# SIAE inh conf: human SIAE inhibitors, retest, confirmation, biochemical, fluorescence polarization, FP-Rh probe, triplicate; shares compounds with SIAE inh; SIAE FP-Rh activity-based probe; inhibition, % at 9.66 µM; actives 13% (n = 2,300); AID 1117263, 2014;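 active = mean inhibition of the replicates above the hit cutoff set in the primary screen, cut at about 17% in these data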;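 note: 0% = SIAE with DMSO and probe and 100% = probe without SIAE; inhibitors lower polarization as more probe stays unbound to SIAE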
# Numbers without * were called inactive; nt = no result shown. Compounds with a hit are over-represented: about 2.9% of the library has one in this group of screens.
SMILES,SIAE inh,HTRA1 inhibitor,TCR CD3 inh,PAD4 FP inh,ABHD4 inh,PRMT1 FP inh,SIAE inh conf
O=C(NCC(=O)N1CCN(c2ncccn2)CC1)c1ccc(F)cc1,22*,11,-6,2,0,-6,-5
COc1ccc(C(C(=O)N(C)C2CCCC2)N(Cc2ccc(F)cc2)C(=O)c2ccc3ccccc3c2)cc1OC (centres undefined),1,nt,nt,nt,-2,4,nt
COc1cc(NC(=O)Nc2nc(C(N)CCc3ccccc3)cs2)cc(OC)c1OC (centres undefined),33*,nt,-12,nt,16,-4,22*
CCNC(=S)Nc1cc(C(=O)N2CCCC2)ccc1N1CCCC1,23*,0,2,-1,1,-2,1
Cc1ccccc1N1CCN(S(=O)(=O)N(C)C)CC1,21*,1,1,0,2,-1,3
COC(=O)c1ccc(N2C(=O)CC(SCCN)C2=O)cc1 (centres undefined),1,1,-7,-4,2,11,nt
CCC1(c2ccccc2)NC(=S)N(c2cccc(C)c2C)N1 (centres undefined),17*,-4,-2,4,3,2,-5
Cc1[nH]c2ccccc2c1CCN(Cc1cccs1)C(=O)Nc1cccc2c1OCO2,8,nt,nt,nt,-4,3,nt
Cc1cc(C(=O)CSc2nnc(N)s2)c(C)n1C1CC1,-3,-6,8,-3,0,0,nt
COC(=O)[C@]12C[C@H](CC(=O)NCC3CCCCC3)C(=O)N(Cc3cccc4ccccc34)C1=C[C@H](C1CCCC1)O[C@@H]2C,-2,nt,nt,nt,-19,4,nt
S=c1[nH]nc(COc2ccccc2)n1/N=C/c1ccccc1Br,1,-17,-4,-2,-3,9,nt
O=C(C=Cc1ccccc1)c1cc(Br)ccc1O,-4,-16,-4,nt,-7,-4,nt
Cc1ccc(/C=C(\CCC(=O)O)c2nc3ccccc3s2)cc1[N+](=O)[O-],-18,-18,-7,4,-28,4,nt
CC1=CC(C)(C)N(C(=O)CSc2nncn2C)c2ccccc21,-2,-2,-4,1,0,3,nt
CN(C)c1cccc2c(S(=O)(=O)NC(=O)[C@H]3O[C@@H](n4cnc5c(N)ncnc54)[C@H](O)[C@@H]3O)cccc12,56*,nt,10,nt,7,4,53*
COc1ccc(NC(=O)N(C)C[C@H]2Oc3c(NC(=O)c4ccncc4)cccc3C(=O)N([C@H](C)CO)C[C@@H]2C)cc1,23*,3,2,2,0,-4,2
Cc1cccc(NC(=O)CSc2nnc(SCc3ccc(Cl)cc3)s2)c1,-46,nt,nt,nt,-24,1,nt
COC(=O)C1CCN(C(=O)COC(=O)c2ccc(OC)c(S(=O)(=O)N3CCCc4ccccc43)c2)CC1,21*,-5,0,-3,5,0,-3
COc1ccccc1-c1nnc(Nc2nc3c(OC)cccc3s2)o1,-2,5,-6,-5,5,1,nt
CCN(C[C@H]1[C@@H](c2ccc(C3=CCCC3)cc2)[C@H](CO)N1c1nc(C)c(C)s1)S(=O)(=O)c1ccccc1[N+](=O)[O-],4,nt,nt,nt,9,-4,nt
CN(C(=O)CNC(=O)c1ccccc1OCC(=O)Nc1ccc(Br)cc1)c1ccccc1,-6,nt,nt,nt,-11,1,nt
COc1ccc(N=Nc2c(N)n[nH]c2N)cc1,22*,1,6,-4,-1,-6,1
CCc1c(-c2ccccc2Br)ncn1CCc1ccccc1OC,3,nt,-1,nt,7,8,nt
CN(C)c1ccc(C2SCCN2C(=O)c2ccc([N+](=O)[O-])cc2)cc1 (centres undefined),19*,-1,-5,-2,2,3,4
CCCn1c(/C=N/Nc2nc3ccccc3[nH]2)nc2ccccc21,13,34,-5,nt,14,1,nt
SMILES,SIAE inh,HTRA1 inhibitor,TCR CD3 inh,PAD4 FP inh,ABHD4 inh,PRMT1 FP inh,SIAE inh conf
Cc1ccc(C(=O)NNC(=O)C2CCN(S(=O)(=O)c3ccc(Cl)cc3)CC2)cc1,4,3,7,-5,1,2,nt
C/C(=C\C(=O)c1ccccc1)Nc1ccc(Br)c(Cl)c1,18*,5,8,1,4,-2,2
CCOC(=O)c1c[nH]n(-c2ccc(C)cc2)c1=O,18*,-2,-4,0,3,4,1
CC(=O)NC12CC3CC(C1)CC(C(=O)N1CCN(S(=O)(=O)c4ccccc4C#N)CC1)(C3)C2,28*,4,-2,nt,5,4,-2
O=C(N/N=C1/CC2CCC1C2)c1cc2ccccc2cc1O (centres undefined),19*,32,7,-4,29,0,-8
Cc1sc(NC(=O)CS(=O)(=O)c2ccccc2)c(C(N)=O)c1C,17*,4,6,-3,0,-2,1
CCOc1cc(N2CCOCC2)c(OCC)cc1NC(=O)CN1C(=O)NC(C)(c2ccc(OC)cc2)C1=O (centres undefined),18*,5,-2,nt,-3,-1,3
C=C1CCC[C@]2(C)C[C@H]3OC(=O)C(CNCCN(CC)CC)[C@H]3CC12 (some centres undefined),22*,-2,2,-7,11,-3,0
COC(=O)[C@]12C[C@H](CC(=O)NCc3ccc(C)o3)C(=O)N(Cc3ccc4c(c3)OCO4)C1=C[C@H](C(C)(C)C)O[C@@H]2C,8,nt,-2,nt,-5,2,nt
NC(=O)c1nsc(C(=O)N(CC(=O)NCc2ccccc2)c2cccc(F)c2)c1N,1,-8,-6,-4,-8,5,nt
CCOC(=O)C(NC(=O)Nc1ncccn1)(Oc1ccccc1)C(F)(F)F (centres undefined),24*,3,-1,-1,5,3,3
Cc1ccc(N(C)C(=O)c2ccc(CNc3c(N4CCC(C)CC4)c(=O)c3=O)cc2)cc1,20*,2,-6,-3,8,-2,2
Cc1ccc(-c2cc(C(=O)N=Nc3c(O)[nH]c4ccccc34)[nH]n2)cc1C,8,nt,nt,nt,2,0,nt
O=C(NN=C/C=C/c1ccco1)c1cc(-c2ccc(Cl)cc2)n[nH]1,-25,nt,nt,nt,-42,15,nt
O=S(=O)(NCc1ccco1)c1ccccc1Br,20*,-2,4,2,-5,-1,-1

# High-throughput results (PubChem)
